The MIC is the smallest concentration in the dilution series that meets the test's criterion for growth inhibition.

In brackets after ≈: the same amount, converted by molar mass. Activity calls are given as the source filed them.

The text below walks through data of ChEMBL document CHEMBL4732030, “Aloe-emodin derived azoles as a new structural type of potential antibacterial agents: design, synthesis, and evaluation of the action on membrane, DNA, and MRSA DNA isomerase” (RSC Med Chem, 2021).

In series [1] the test system is Escherichia coli. The series is described as follows: Antibacterial activity against Escherichia coli ATCC 25922 assessed as inhibition of bacterial growth after 24 hrs by microbroth dilution method. In kind it is functional. The method in brief: (§1)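 Bacterial inoculum set to 1×10^5 CFU with sterile saline. Test agents and reference drugs, from DMSO stocks, diluted in Mueller-Hinton broth to 512, 256, 128, 64, 32, 16, 8, 4, 2, 1 and 0.5 µg/mL. Inoculated dilutions incubated 37 °C for 24 h.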
(In general: In broth dilution the organism is exposed to a series of concentrations in liquid medium.)

Series [2] relates to Staphylococcus aureus. Nature of the series: Antibacterial activity against Staphylococcus aureus ATCC 25923 assessed as inhibition of bacterial growth after 24 hrs by microbroth dilution method. The series is classed as functional. The method, boiled down:
as §1

Series [3] has as its system Acinetobacter baumannii. The series is described as follows: Antibacterial activity against Acinetobacter baumannii assessed as inhibition of bacterial growth after 24 hrs by microbroth dilution method. The series is classed as functional. The method, boiled down:
as §1

Series [4] relates to Staphylococcus aureus. Nature of the series: Potency index, ratio of norfloxacin MIC to compound MIC for antibacterial activity against Staphylococcus aureus incubated for 24 hrs by microbroth dilution method. The series is classed as functional.
For series [5], the system named is Staphylococcus aureus. The series is described as follows: Antibacterial activity against Staphylococcus aureus ATCC 29213 assessed as inhibition of bacterial growth after 24 hrs by microbroth dilution method. The series is classed as functional. The method in brief: (§2)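 Inoculum adjusted in sterile saline to 1×10^5 CFU. Compounds dissolved in DMSO as stock, then diluted in Mueller-Hinton broth as a two-fold series from 512 to 0.5 µg/mL (11 levels). Inoculated dilutions incubated at 37 °C for 24 h, and the MIC recorded.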

Series [6] has as its system Klebsiella pneumoniae. The series is described as follows: Antibacterial activity against Klebsiella pneumoniae assessed as inhibition of bacterial growth after 24 hrs by microbroth dilution method. In kind it is functional. The method, boiled down: as §1
Series [7] has as its system Staphylococcus aureus. The series is described as follows: Antibacterial activity against methicillin resistant Staphylococcus aureus assessed as inhibition of bacterial growth after 24 hrs by microbroth dilution method. The series is classed as functional. The method in brief:
as §2

Series [8] deals with Pseudomonas aeruginosa. The series is described as follows: Antibacterial activity against Pseudomonas aeruginosa assessed as inhibition of bacterial growth after 24 hrs by microbroth dilution method. The series is classed as functional. The method in brief: as §1
Series [9] deals with Staphylococcus aureus. Nature of the series: Antibacterial activity against Staphylococcus aureus assessed as inhibition of bacterial growth after 24 hrs by microbroth dilution method. In kind it is functional. The method in brief: as §1
Series [10] has as its system Enterococcus faecalis. The series is described as follows: Antibacterial activity against Enterococcus faecalis assessed as inhibition of bacterial growth after 24 hrs by microbroth dilution method. The series is classed as functional. The method, boiled down: as §1
Series [11] deals with Escherichia coli. The series is described as follows: Antibacterial activity against Escherichia coli assessed as inhibition of bacterial growth after 24 hrs by microbroth dilution method. The series is classed as functional. The method in brief:
as §1

For series [12], the system named is Pseudomonas aeruginosa. The series is described as follows: Antibacterial activity against Pseudomonas aeruginosa ATCC 27853 assessed as inhibition of bacterial growth after 24 hrs by microbroth dilution method. In kind it is functional. The method in brief:
as §1

The test system of series [13] is Cell membrane. Nature of the series: Disruption of membrane integrity in methicillin-reisitant Staphylococcus aureus assessed as increase in fluorescence intensity at 12 times MIC measured within 50 mins by PI-staining based fluorescence analysis. The method, boiled down: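 Overnight MRSA culture pelleted, washed and resuspended in 5 mM glucose/5 mM HEPES pH 7.4 (1:1). Compound at 12× MIC added to 2 mL suspension containing 10 µM propidium iodide. Fluorescence followed at ex 535/em 617 nm. Water-treated suspension served as control.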

Series [14] has as its system Staphylococcus aureus. Nature of the series: Potency index, ratio of norfloxacin MIC to compound MIC for antibacterial activity against methicillin resistant staphylococcus aureus incubated for 24 hrs by microbroth dilution method. The series is classed as functional.
For series [15], the system named is Cell membrane. The series is described as follows: Disruption of membrane integrity in methicillin-reisitant Staphylococcus aureus assessed as increase in red fluorescence at 12 times MIC by PI-staining based fluorescence microscopy analysis. The method in brief: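 Overnight MRSA cultures treated at 12× MIC, with 0.1% Triton X-100 as positive control and untreated cells as negative control. Cells washed once in 1× PBS and stained with 4.5 mM propidium iodide for 15 min at 37 °C. Imaged by fluorescence microscopy, 10× objective, green-light excitation.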

The subject of series [16] is Calf thymus DNA. Nature of the series: Binding affinity to calf thymus DNA assessed as DNA intercalation by measuring hypochromic shift by UV-visible absorption spectrophotometric method. In kind it is nucleic-acid assay. The note with it: Bos taurus. The method, boiled down:
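DNA held fixed while compound concentration was raised stepwise, in Tris-HCl buffer pH 7.4. UV-vis spectra recorded at room temperature in 1.0 cm quartz cells, monitoring the 260 nm DNA band. Binding constant came from a linear fit of A0/(A−A0) against 1/[compound]. DNA stock concentration was set by A260 (ε260 = 6600 L·mol−1·cm−1, per phosphate), with A260/A280 >1.8.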

Series [17] concerns Calf thymus DNA. Nature of the series: Binding affinity to calf thymus DNA assessed as DNA intercalation by neutral red dye based UV-visible spectroscopic method. The note with it: Bos taurus. The series is classed as nucleic-acid assay. The method, boiled down: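 Neutral red stock prepared in doubly distilled water and kept cool and dark. DNA stock concentration was set by A260 (ε260 = 6600 L·mol−1·cm−1, per phosphate), with A260/A280 >1.8. All solutions were in Tris-HCl pH 7.4. UV spectra were taken at room temperature in 1.0 cm quartz cells.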

In series [18] the test system is Staphylococcus aureus. The series is described as follows: Induction of ROS generation in methicillin-resistant Staphylococcus aureus after 6 hrs by DCFH-DA dye based fluorometric analysis. The series is classed as functional, organism-based. The method in brief: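 MRSA cells at 10^6 CFU/mL were exposed to increasing concentrations of compound for 6 h at 37 °C, then washed with PBS. They were loaded with 10 μM DCFH-DA for 30 min in the dark at 37 °C. DCF fluorescence was read at ex 485/em 528 nm and expressed as fold increase over untreated control cells.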

Series [19] in a line: Cytotoxicity against human LO2 cells assessed as cell viability at 12.5 uM after 72 hrs by CCK8 assay. The series is classed as cell-based, L02. The note with it: read-out: Activity. The method, boiled down:
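Normal human liver LO2 cells seeded at 3000/well and cultured 24 h. Compound added at 100 to 6.25 µM in PBS containing 1% DMSO, then incubated 72 h. CCK8 added for 2 h at 37 °C and absorbance read at 450 nm.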

Series [20] is described as follows: Cytotoxicity against human HepG2 cells assessed as cell viability at 12 uM after 72 hrs by CCK8 assay. The note with it: read-out: Activity. In kind it is cell-based. (In general: Tetrazolium dyes change colour on reduction, which living cells bring about.)

As to `Cn1nnnc1SCc1cc(O)c2c(c1)C(=O)c1cccc(O)c1C2=O`, the minimum inhibitory concentration (MIC) in [1] came out at 64 µg/mL (≈ 174 µM); in series [2], 16 µg/mL (≈ 43.4 µM); in series [3] it was 64 µg/mL (≈ 174 µM); in series [5] it was 32 µg/mL (≈ 86.9 µM); in series [6], 128 µg/mL (≈ 347 µM); in series [7], 32 µg/mL (≈ 86.9 µM). Also, the minimal inhibitory concentration (MIC) was determined as 64 µg/mL (≈ 174 µM) in series [8]; 8 µg/mL (≈ 21.7 µM) in [9]; 128 µg/mL (≈ 347 µM) in [10]; 128 µg/mL (≈ 347 µM) in series [11]; 64 µg/mL (≈ 174 µM) in series [12]. Also, the Ratio in series [4] is on record as 2.

Regarding `Cc1ncc([N+](=O)[O-])n1Cc1cc(O)c2c(c1)C(=O)c1cccc(O)c1C2=O`, the MIC came to 64 µg/mL (≈ 169 µM) in series [1]; 16 µg/mL (≈ 42.2 µM) in series [2]; 32 µg/mL (≈ 84.4 µM) in series [3]; 128 µg/mL (≈ 337 µM) in series [5]; 128 µg/mL (≈ 337 µM) in [6]; 64 µg/mL (≈ 169 µM) in [7]. Besides, the minimum inhibitory concentration (MIC) in series [8] was 64 µg/mL (≈ 169 µM); in series [9], 4 µg/mL (≈ 10.5 µM); in series [10], 128 µg/mL (≈ 337 µM); in series [11], 128 µg/mL (≈ 337 µM); in series [12] it was 32 µg/mL (≈ 84.4 µM). Besides, the Ratio in series [4] is on record as 2.

For the compound `O=C1c2cccc(O)c2C(=O)c2c(O)cc(Cn3cnnn3)cc21`, the result in [13], in series [15], in series [16] and in series [17] was Active. The minimal inhibitory concentration (MIC) in series [1] was determined as 64 µg/mL (≈ 199 µM); in series [2], 64 µg/mL (≈ 199 µM); in [3], 16 µg/mL (≈ 49.6 µM); in series [5], 1 µg/mL (≈ 3.1 µM); in series [6], 32 µg/mL (≈ 99.3 µM); in series [7] it was 2 µg/mL (≈ 6.21 µM). Further, the MIC is 64 µg/mL (≈ 199 µM) in series [8]; 16 µg/mL (≈ 49.6 µM) in series [9]; 4 µg/mL (≈ 12.4 µM) in series [10]; 128 µg/mL (≈ 397 µM) in series [11]; 16 µg/mL (≈ 49.6 µM) in series [12]. Also, the Ratio in [14] was found to be 4. In addition, in series [18], the result was inactive. Also, in series [19], the viability at 72 h, 12.5 µM was above 60%. The viability at 72 h, 12 µM in [20] is above 50%.
